In ChEMBL document CHEMBL3593157, “Discovery of a 1-isopropyltetrahydroisoquinoline derivative as an orally active N-type calcium channel blocker for neuropathic pain” (Bioorg Med Chem, 2015):
pIC50: −log10 of the molar value.

Key:
[1] = Intrinsic clearance in human liver microsomes at 0.2 uM measured up to 45 mins by LC-MS/MS analysis; format: ADME; conditions: read-out: CLH
Method in brief: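 Human liver microsomes (0.2 mg protein/mL) in 100 mM Na+–K+ phosphate buffer pH 7.4 with 1 mM NADPH and 0.1 mM EDTA, preincubated 5 min at 37 °C. Compound at 0.2 µM final, sampled at 0, 15, 30 and 45 min. Residual compound measured by LC–MS/MS. CLint = disappearance rate constant / microsomal protein, from a least-squares linear fit.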

Cytochrome P450 2C9 = Cytochrome P450 2C9 (Homo sapiens, UniProt P11712); assay: Inhibition of recombinant human CYP2C9 using 7-methoxy-4-trifluoromethylcoumarin as substrate after 45 mins by fluorescence-based assay; format: ADME
Sequence of Cytochrome P450 2C9 (P11712 whole entry): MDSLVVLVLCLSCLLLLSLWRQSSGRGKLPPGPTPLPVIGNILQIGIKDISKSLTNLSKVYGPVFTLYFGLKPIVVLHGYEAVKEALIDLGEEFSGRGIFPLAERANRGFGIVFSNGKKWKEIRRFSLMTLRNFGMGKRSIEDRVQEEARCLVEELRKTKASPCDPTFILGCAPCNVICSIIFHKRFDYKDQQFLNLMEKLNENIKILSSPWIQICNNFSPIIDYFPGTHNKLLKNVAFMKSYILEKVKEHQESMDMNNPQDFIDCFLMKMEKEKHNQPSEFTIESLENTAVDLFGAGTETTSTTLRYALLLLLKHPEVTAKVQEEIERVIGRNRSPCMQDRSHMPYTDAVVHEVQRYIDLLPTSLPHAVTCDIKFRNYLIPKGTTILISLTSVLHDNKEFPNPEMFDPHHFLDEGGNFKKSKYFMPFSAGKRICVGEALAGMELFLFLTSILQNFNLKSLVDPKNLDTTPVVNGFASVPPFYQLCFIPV

[2] = Inhibition of N-type calcium channel in human IMR-32 cells by FLIPR assay; format: cell-based
Method in brief: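 Fluorometric imaging plate reader calcium assay in IMR-32 human neuroblastoma cells. Nitrendipine present to block endogenous L-type calcium channels. IC50 determined in duplicate in one experiment.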

[3] = target: Voltage-gated inwardly rectifying potassium channel KCNH2 (Homo sapiens, UniProt Q12809); assay: Inhibition of human ERG expressed in CHO cells after 10 mins by Rb efflux assay; format: cell-based
Sequence of Voltage-gated inwardly rectifying potassium channel KCNH2 (Q12809 whole entry): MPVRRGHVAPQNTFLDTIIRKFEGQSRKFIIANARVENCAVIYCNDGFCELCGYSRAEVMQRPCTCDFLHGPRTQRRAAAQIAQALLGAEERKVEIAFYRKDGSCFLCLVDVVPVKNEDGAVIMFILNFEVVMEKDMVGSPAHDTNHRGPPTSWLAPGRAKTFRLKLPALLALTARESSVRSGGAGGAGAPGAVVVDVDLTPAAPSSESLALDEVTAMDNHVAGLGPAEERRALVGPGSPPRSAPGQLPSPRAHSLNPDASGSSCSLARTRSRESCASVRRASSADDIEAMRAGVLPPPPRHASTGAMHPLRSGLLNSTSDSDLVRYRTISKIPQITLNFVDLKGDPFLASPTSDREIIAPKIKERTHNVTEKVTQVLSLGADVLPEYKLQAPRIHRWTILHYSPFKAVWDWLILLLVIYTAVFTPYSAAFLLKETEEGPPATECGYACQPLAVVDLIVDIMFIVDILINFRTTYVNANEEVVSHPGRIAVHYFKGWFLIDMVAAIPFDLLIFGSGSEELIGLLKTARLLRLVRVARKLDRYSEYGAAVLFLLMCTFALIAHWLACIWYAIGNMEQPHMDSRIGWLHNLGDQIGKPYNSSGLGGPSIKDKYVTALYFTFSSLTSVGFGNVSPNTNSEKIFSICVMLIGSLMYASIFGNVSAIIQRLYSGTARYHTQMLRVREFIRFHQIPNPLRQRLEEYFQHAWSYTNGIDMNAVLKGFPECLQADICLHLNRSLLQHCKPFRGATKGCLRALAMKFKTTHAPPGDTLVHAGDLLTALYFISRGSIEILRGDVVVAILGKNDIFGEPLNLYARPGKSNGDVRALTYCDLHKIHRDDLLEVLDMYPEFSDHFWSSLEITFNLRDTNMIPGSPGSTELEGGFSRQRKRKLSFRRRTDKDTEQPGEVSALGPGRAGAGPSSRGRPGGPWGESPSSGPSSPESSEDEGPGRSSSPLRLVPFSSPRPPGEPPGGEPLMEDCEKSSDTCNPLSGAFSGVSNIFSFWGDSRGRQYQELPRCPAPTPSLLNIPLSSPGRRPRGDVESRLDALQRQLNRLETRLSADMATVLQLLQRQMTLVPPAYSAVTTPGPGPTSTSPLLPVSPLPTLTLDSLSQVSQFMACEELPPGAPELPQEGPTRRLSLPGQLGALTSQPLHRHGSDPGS

[4] = Aqueous solubility of the compound in Japanese Pharmacopoeia 2nd fluid at pH 6.8; format: physicochemical
Method in brief: (§1)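 Solubility measured in Japanese Pharmacopoeia 1st fluid for the dissolution test (pH 1.2) and 2nd fluid (pH 6.8).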

[5] = Aqueous solubility of the compound in Japanese Pharmacopoeia 1st fluid at pH 1.2; format: physicochemical; method in brief: as §1
Mus musculus [6] = assay: Antinociceptive activity in intrathecally dosed ddY mouse assessed as reduction of formalin-induced paw lifting/licking behavior administered 15 mins before formalin challenge measured up to 10 mins; format: functional
Method in brief: (§2)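 Male ddY mice given an intrathecal bolus. After 15 min, 2% formalin (20 µL) injected subcutaneously into the plantar hindpaw. Total lifting/licking time recorded for 0–10 min (first phase) and 15–25 min (second phase). Mean of n = 6 against vehicle, Dunnett's test. ED50 in nmol/body.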

Mus musculus [7] = assay: Antinociceptive activity in intrathecally dosed ddY mouse assessed as reduction of formalin-induced paw lifting/licking behavior administered 15 mins before formalin challenge measured after 15 to 25 mins; format: functional; method in brief: as §2
Mus musculus [8] = assay: Toxicity in intrathecally dosed ddY mouse at 10 to 100 […] measured up to 25 mins; format: organism-based; conditions: in vivo, icv_or_intrathecal
Mus musculus [9] = assay: Antinociceptive activity in ddY mouse assessed as inhibition of formalin-induced paw lifting/licking behavior at 100 mg/kg, po administered 15 mins before formalin challenge measured up to 15 to 25 mins; format: functional
Method in brief: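 Male ddY mice dosed orally at 100 mg/kg. 2% formalin (20 µL) injected subcutaneously into the plantar hindpaw. Lifting/licking time in the second phase (15–25 min) expressed as % inhibition.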

Rattus norvegicus [10] = assay: Analgesic activity in po dosed Sprague-Dawley rat L5/L6 spinal nerve ligation model assessed as reduction of mechanical allodynia; format: functional, organism-based
Method in brief: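 Male Sprague-Dawley rats with L5/L6 spinal nerve ligation (Chung method). Compound given orally at 1 to 10 mg/kg. Hindpaw withdrawal threshold to mechanical stimuli measured on the operated and non-operated sides against vehicle groups, n = 8. ED50 derived from the dose-response. Dunnett's test against the operated-side vehicle group.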

Rattus norvegicus [11] = assay: Neurotoxicity in Sprague-Dawley rat assessed as effect on motor coordination by measuring time spent on rod at 30 mg/kg, po by rotarod test; format: toxicity, organism-based; conditions: in vivo
Method in brief: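 Motor coordination in Sprague-Dawley rats after oral dosing, assessed by an accelerating rotarod test.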

[12] = Lipophilicity, log D of the compound at pH 7.4; format: physicochemical
Method in brief: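 cLogD at pH 7.4 calculated with ACD/PhysChem Batch rather than measured.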

Cytochrome P450 2D6 = Cytochrome P450 2D6 (Homo sapiens, UniProt P10635); assay: Inhibition of CYP2D6 in human liver microsomes using dextromethorphan as substrate preincubated for 30 mins before substrate addition measured after 20 mins by LC-MS/MS analysis
Sequence of Cytochrome P450 2D6 (P10635 whole entry): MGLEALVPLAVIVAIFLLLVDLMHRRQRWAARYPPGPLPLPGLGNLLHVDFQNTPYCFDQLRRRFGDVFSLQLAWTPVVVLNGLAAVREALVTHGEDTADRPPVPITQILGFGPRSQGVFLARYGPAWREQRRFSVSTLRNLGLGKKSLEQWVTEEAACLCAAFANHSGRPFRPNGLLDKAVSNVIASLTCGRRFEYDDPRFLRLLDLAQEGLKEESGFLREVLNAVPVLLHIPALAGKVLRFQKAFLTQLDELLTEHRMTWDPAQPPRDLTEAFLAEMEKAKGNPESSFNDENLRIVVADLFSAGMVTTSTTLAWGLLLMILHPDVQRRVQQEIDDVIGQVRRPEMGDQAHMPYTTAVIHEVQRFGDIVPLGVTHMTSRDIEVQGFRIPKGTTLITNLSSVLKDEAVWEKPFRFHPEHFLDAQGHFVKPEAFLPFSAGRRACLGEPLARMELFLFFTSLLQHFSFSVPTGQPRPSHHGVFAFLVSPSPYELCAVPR

pIC50 [2]	pIC50 (Cytochrome P450 2D6)	SMILES	other results
5.72	–	COc1ccc2c(c1)CCN(C(=O)CNCC1(O)CCCCC1)[C@@H]2C(C)C	CLint scaled at 0.2 µM [1]: 101 mL/min/kg; pIC50 (Cytochrome P450 2C9): < 4.30; pIC50 [3]: < 4.00; solubility [4]: > 100 µg/mL; solubility [5]: > 100 µg/mL; Activity (Mus musculus [6]): Dose-dependent effect; ED50 (Mus musculus [6]): >100 nmol; Activity (Mus musculus [7]): Dose-dependent effect; ED50 (Mus musculus [7]): 25.4 nmol; Activity (Mus musculus [8]): Non-toxic; inhibition in vivo at 100 mg/kg (Mus musculus [9]): 64%; Activity (Rattus norvegicus [10]): Dose-dependent effect; Activity (Rattus norvegicus [11]): Non-toxic; logD [12]: 2.4
5.21	–	CC(C)(O)C1c2ccccc2CCN1C(=O)CNCC1(O)CCCCC1 (stereo not drawn)	–
5.82	–	CC(C)C1c2c(F)cccc2CCN1C(=O)CNCC1(O)CCCCC1 (stereo not drawn)	–
5.80	> 6.11	Cc1cccc2c1C(C(C)C)N(C(=O)CNCC1(O)CCCCC1)CC2 (stereo not drawn)	–
5.80	–	COc1ccc2c(c1)C(C(C)C)N(C(=O)CNCC1(O)CCCCC1)CC2 (stereo not drawn)	–
6.05	6.41	CC(C)C1c2ccc(F)cc2CCN1C(=O)CNCC1(O)CCCCC1 (stereo not drawn)	–
5.85	> 6.11	Cc1cccc2c1CCN(C(=O)CNCC1(O)CCCCC1)C2C(C)C (stereo not drawn)	–
5.96	–	CC(C)C1c2ccccc2CCN1C(=O)CNCC1(O)CCCCC1 (stereo not drawn)	–
6.00	–	O=C(CNCC1(O)CCCCC1)N1CCc2ccccc2C1C1CCCC1 (stereo not drawn)	–
5.54	–	CC1c2ccccc2CCN1C(=O)CNCC1(O)CCCCC1 (stereo not drawn)	–
6.14	> 6.11	CCC(CC)C1c2ccccc2CCN1C(=O)CNCC1(O)CCCCC1 (stereo not drawn)	–
5.39	–	O=C(CNCC1(O)CCCCC1)N1CCc2ccccc2C1C1CCOCC1 (stereo not drawn)	–
6.10	> 6.11	CC(C)(C)C1c2ccccc2CCN1C(=O)CNCC1(O)CCCCC1 (stereo not drawn)	–
5.89	6.17	CC(C)C1c2cc(F)ccc2CCN1C(=O)CNCC1(O)CCCCC1 (stereo not drawn)	–
6.00	> 6.41	O=C(CNCC1(O)CCCCC1)N1CCc2ccccc2[C@@H]1c1ccccc1	–
5.68	–	COc1ccc2c(c1)CCN(C(=O)CNCC1(O)CCCCC1)[C@H]2C(C)C	CLint scaled at 0.2 µM [1]: 188 mL/min/kg; pIC50 (Cytochrome P450 2C9): < 4.30; pIC50 [3]: < 4.00; solubility [4]: > 100 µg/mL; solubility [5]: > 100 µg/mL
5.85	–	COc1cccc2c1C(C(C)C)N(C(=O)CNCC1(O)CCCCC1)CC2 (stereo not drawn)	–
5.89	–	COc1ccc2c(c1)CCN(C(=O)CNCC1(O)CCCCC1)C2C(C)C (stereo not drawn)	–
5.85	> 6.11	Cc1ccc2c(c1)C(C(C)C)N(C(=O)CNCC1(O)CCCCC1)CC2 (stereo not drawn)	–
5.43	–	COC(C)(C)C1c2ccccc2CCN1C(=O)CNCC1(O)CCCCC1 (stereo not drawn)	–
5.10	–	O=C(CNCC1(O)CCCCC1)N1CCc2ccccc2C1	–
